The target in experiment [1] is Muscarinic acetylcholine receptor. Kind of experiment: In vitro inhibition of binding of (-)-[3H]-NMS to Muscarinic acetylcholine receptor of rat cerebral cortex was determined. Format: tissue-based. Summed up:
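Rat cerebral cortex (male Sprague-Dawley, 200–300 g) homogenised in 50 mM Na-K phosphate buffer, pH 7.4, then centrifuged and resuspended at 10 mg wet tissue/mL. Competition with 0.3 nM (–)-[3H]NMS for 30 min at 30 °C, followed by filtration. Nonspecific binding defined with 10 μM atropine. IC50 from a one-site nonlinear fit, converted to Ki by Cheng-Prusoff using NMS Kd 0.076 nM. Three experiments, each in triplicate.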

Experiment [2] is filed under the species Cavia porcellus. Kind of experiment: In vitro muscarinic activity against guinea pig ileum was determined. Format: functional. Summed up: (§1)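 Isolated ileum contractions recorded isotonically at 1 g tension with a displacement transducer. Cumulative concentration-response curves built by raising agonist concentration stepwise by a factor of 2.15. Maximal response expressed as a percentage of the carbachol maximum.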

Experiment [3] has as its target Muscarinic acetylcholine receptor. Kind of experiment: Dissociation constant of the drug-Muscarinic acetylcholine receptor complex. Format: protein assay, Cavia porcellus.
The species entered for experiment [4] is Cavia porcellus. Kind of experiment: Maximal contractile response as a percentage of that elicited by carbachol. It is filed as functional. Summed up: as §1

As to `CC1CCC(=O)N1CC#CC[N+](C)(C)C` (configuration not stated), the Ki (in general, a measure of affinity in units of concentration, obtained from inhibition or displacement) in experiment [1] turned out to be 0.61 µM. Besides, in the experiment listed under Cavia porcellus [2], the EC50 (in general, the concentration giving half of the maximal effect) was determined as 0.18 µM. In addition, the Kd (usually the free concentration of one partner at which half of the binding sites on the other are occupied at equilibrium, for simple one-to-one binding) in experiment [3] amounted to 1.7 µM. Also, the Emax in the experiment listed under Cavia porcellus [4] was 100.
With `CC1CC(=O)N1CC#CC[N+](C)(C)C` (configuration not stated), the Ki in experiment [1] came to 19.6 µM. The same compound showed an EC50 in the experiment listed under Cavia porcellus [2] of 55 µM. In the experiment listed under Cavia porcellus [4], this compound gave an Emax of 97.
For `CC1CCC(=O)N1CC#CCN1CCCC1` (configuration not stated), the Ki in experiment [1] was 0.056 µM. The Kd in experiment [3] was determined as 0.093 µM. This compound also had an Emax in the experiment listed under Cavia porcellus [4] of 0.
On the same counts, the results for `CC1CC(=O)N(CC#CCN2CCCC2)C1` (configuration not stated) are 5 µM, 10 µM and 0.
Compound `CC1CCN(CC#CCN2CCCC2)C1=O` (configuration not stated) returned an inhibition constant (Ki) in experiment [1] of 1.2 µM. The compound further had a half-maximal effective concentration (EC50) in the experiment filed under Cavia porcellus [2] of 0.5 µM. Besides, in experiment [3], the Kd worked out at 11.5 µM. The compound further registered an Emax in the experiment filed under Cavia porcellus [4] of 100.
For the compound `CC1CC(=O)N1CC#CCN1CCCC1` (configuration not stated), the Ki in experiment [1] was found to be 0.99 µM. The compound further had a Kd in experiment [3] of 1.7 µM. Further, in the experiment filed under Cavia porcellus [4], the Emax is on record as 0.
`O=C1CCCN1CC#CCN1CCCC1` [OXOTREMORINE] yielded a Ki in experiment [1] of 0.83 µM. In the experiment filed under Cavia porcellus [2], the EC50 amounted to 0.035 µM. In experiment [3], this compound gave an equilibrium dissociation constant (Kd) of 0.93 µM. The Emax in the experiment filed under Cavia porcellus [4] is listed as 100.
Consider `CC1CN(CC#CCN2CCCC2)C1=O` (configuration not stated), for which the Ki in experiment [1] was 5.6 µM. The same compound returned an EC50 in the experiment listed under Cavia porcellus [2] of 24 µM. The compound also displayed an Emax in the experiment filed under Cavia porcellus [4] of 23.
Consider `CC1CCC(=O)N1CC#CCN(C)C` (configuration not stated), for which the inhibitory constant (Ki) in experiment [1] was 2.2 µM. In addition, it took 0.91 µM to reach a half-maximal effect in the experiment filed under Cavia porcellus [2] (EC50). Moreover, in experiment [3], the Kd was 4.3 µM. Further, the Emax in the experiment filed under Cavia porcellus [4] stood at 102.
As for `O=C1CCN1CC#CCN1CCCC1`, in experiment [1], the Ki came out at 0.94 µM. In addition, the 50% effective concentration (EC50) in the experiment listed under Cavia porcellus [2] was 0.29 µM. In addition, the Emax in the experiment filed under Cavia porcellus [4] came to 100.
On the same counts, the results for `CC1CC(=O)N1CC#CCN(C)C` (configuration not stated) are 43 µM, 88 µM and 95.

The record behind these values is ChEMBL document CHEMBL1125046, “Beta-lactam analogues of oxotremorine. 3- and 4-methyl-substituted 2-azetidinones” (J Med Chem, 1990).
